This note sets out measurements from ChEMBL document CHEMBL3616437, “Thiazole compounds with activity against Cryptococcus gattii and Cryptococcus neoformans in vitro” (Eur J Med Chem, 2015).

Each structure is given as a SMILES string.

Assay [1] relates to Cryptococcus gattii species complex. Nature of the assay: Antifungal activity against Cryptococcus gattii L24/01 assessed as reduction in cell viability at 1.9 uM after 6 to 72 hrs by MTT assay. It counts as functional, Cryptococcus bacillisporus. (Tetrazolium assays rely on reduction of a dye to a coloured formazan, in cell work by metabolically active cells.)
Assay [2] shares this test system. As to the kind of experiment: Antifungal activity against Cryptococcus gattii 1913ER assessed as reduction in cell viability at 1.9 uM after 6 to 72 hrs by MTT assay. It counts as functional, Cryptococcus bacillisporus.
The test system is the same in assay [3]. As to the kind of experiment: Antifungal activity against Cryptococcus gattii L27/01 assessed as reduction in cell viability at 1.9 uM after 6 to 72 hrs by MTT assay. In kind it is functional, Cryptococcus bacillisporus.
Assay [4] shares this test system. Nature of the assay: Antifungal activity against Cryptococcus gattii LMM818 assessed as reduction in cell viability at 1.9 uM after 6 to 72 hrs by MTT assay. In kind it is functional, Cryptococcus bacillisporus.
The test system of assay [5] is Cryptococcus neoformans. As to the kind of experiment: Antifungal activity against Cryptococcus neoformans ATCC 62066 assessed as reduction in cell viability at 1.9 uM after 6 to 72 hrs by MTT assay. It counts as functional.
Assay [6] deals with Cryptococcus gattii species complex. As to the kind of experiment: Antifungal activity against Cryptococcus gattii 23/10993 assessed as reduction in cell viability at 1.9 uM after 6 to 72 hrs by MTT assay. It counts as functional, Cryptococcus bacillisporus.
Assay [7] shares this test system. As to the kind of experiment: Antifungal activity against Cryptococcus gattii 135L/03 assessed as reduction in cell viability at 1.9 uM after 6 to 72 hrs by MTT assay. It counts as functional, Cryptococcus bacillisporus.
The test system is the same in assay [8]. As to the kind of experiment: Antifungal activity against Cryptococcus gattii ICB181 assessed as reduction in cell viability at 1.9 uM after 6 to 72 hrs by MTT assay. In kind it is functional, Cryptococcus bacillisporus.
Assay [9] has the same test system. As to the kind of experiment: Antifungal activity against Cryptococcus gattii 196L/03 assessed as reduction in cell viability at 1.9 uM after 6 to 72 hrs by MTT assay. It counts as functional, Cryptococcus bacillisporus.
Assay [10] has the same test system. Nature of the assay: Antifungal activity against Cryptococcus gattii L28/02 assessed as reduction in cell viability at 1.9 uM after 6 to 72 hrs by MTT assay. It counts as functional, Cryptococcus bacillisporus.
The test system is the same in assay [11]. Nature of the assay: Antifungal activity against Cryptococcus gattii 1913ER assessed as reduction in cell viability at 26 uM after 6 to 72 hrs by MTT assay. In kind it is functional, Cryptococcus bacillisporus. The essentials: (§1)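 Time-kill setup: colonies from two 48 h, 35°C SDA passages were suspended in saline to 70% transmittance at 530 nm. They were then diluted to 1-5 x10^3 cells/mL in RPMI with L-glutamine buffered to pH 7.0 with 0.165 M MOPS. Plates were incubated at 35°C for 0-72 h, then MTT (5.0 mg/mL) was added for 3 h. After isopropanol, absorbance was read at 490 nm. Drug-free controls were included, results were confirmed by SDA colony counts, and assays were run in triplicate.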

Assay [12] is described as follows: Selectivity index, ratio of IC50 for C57BL/6 mouse peritoneal macrophages to MIC for Cryptococcus gattii ATCC 24065.
Assay [13] deals with Cryptococcus neoformans. As to the kind of experiment: Antifungal activity against Cryptococcus neoformans F10 assessed as reduction in cell viability at 26 uM after 6 to 72 hrs by MTT assay. It counts as functional. The method, boiled down:
as §1

Assay [14] relates to Cryptococcus gattii species complex. Nature of the assay: Antifungal activity against Cryptococcus gattii L27/01 assessed as reduction in cell viability at 26 uM after 6 to 72 hrs by MTT assay. It counts as functional, Cryptococcus bacillisporus. The method, boiled down: as §1
Assay [15] shares this test system. As to the kind of experiment: Antifungal activity against Cryptococcus gattii 1913ER assessed as reduction in cell viability at 3.9 uM after 6 to 72 hrs by MTT assay. In kind it is functional, Cryptococcus bacillisporus.
For assay [16] the test system is unchanged. As to the kind of experiment: Antifungal activity against Cryptococcus gattii L24/01 assessed as reduction in cell viability at 3.9 uM after 6 to 72 hrs by MTT assay. It counts as functional, Cryptococcus bacillisporus.
In the next assay the test system is Cryptococcus gattii. Nature of the assay: Antifungal activity against Cryptococcus gattii ATCC 24065 assessed as reduction in cell viability at 3.9 uM after 6 to 72 hrs by MTT assay.
The test system of assay [17] is Cryptococcus gattii species complex. As to the kind of experiment: Antifungal activity against Cryptococcus gattii ICB181 assessed as reduction in cell viability at 3.9 uM after 6 to 72 hrs by MTT assay. It counts as functional, Cryptococcus bacillisporus.
Assay [18] relates to Cryptococcus neoformans. As to the kind of experiment: Antifungal activity against Cryptococcus neoformans 5396 assessed as reduction in cell viability at 3.9 uM after 6 to 72 hrs by MTT assay. In kind it is functional.
The test system of assay [19] is Cryptococcus gattii species complex. As to the kind of experiment: Antifungal activity against Cryptococcus gattii 547/OTTI-97-PI-10 assessed as reduction in cell viability at 3.9 uM after 6 to 72 hrs by MTT assay. In kind it is functional, Cryptococcus bacillisporus.
Assay [20] shares this test system. Nature of the assay: Antifungal activity against Cryptococcus gattii LMM818 assessed as reduction in cell viability at 3.9 uM after 6 to 72 hrs by MTT assay. It counts as functional, Cryptococcus bacillisporus.
The test system of assay [21] is Cryptococcus neoformans. Nature of the assay: Antifungal activity against Cryptococcus neoformans WP assessed as reduction in cell viability at 3.9 uM after 6 to 72 hrs by MTT assay. In kind it is functional.
In assay [22] the test system is Cryptococcus neoformans. Nature of the assay: Antifungal activity against Cryptococcus neoformans LMM820 assessed as reduction in cell viability at 3.9 uM after 6 to 72 hrs by MTT assay. It counts as functional.
Assay [23] has as its system Cryptococcus neoformans. Nature of the assay: Antifungal activity against Cryptococcus neoformans VM-MCMMPI assessed as reduction in cell viability at 3.9 uM after 6 to 72 hrs by MTT assay. It counts as functional.
For assay [24], the system named is Cryptococcus gattii species complex. Nature of the assay: Antifungal activity against Cryptococcus gattii 196L/03 assessed as reduction in cell viability at 3.9 uM after 6 to 72 hrs by MTT assay. In kind it is functional, Cryptococcus bacillisporus.
For assay [25], the system named is Cryptococcus neoformans. As to the kind of experiment: Antifungal activity against Cryptococcus neoformans 96806 assessed as reduction in cell viability at 3.9 uM after 6 to 72 hrs by MTT assay. In kind it is functional.
In assay [26] the test system is Cryptococcus neoformans. Nature of the assay: Antifungal activity against Cryptococcus neoformans 27JF assessed as reduction in cell viability at 3.9 uM after 6 to 72 hrs by MTT assay. In kind it is functional.
The subject of assay [27] is Cryptococcus neoformans. As to the kind of experiment: Antifungal activity against Cryptococcus neoformans CN31 assessed as reduction in cell viability at 3.9 uM after 6 to 72 hrs by MTT assay. In kind it is functional.
Assay [28] has as its system Cryptococcus neoformans. Nature of the assay: Antifungal activity against Cryptococcus neoformans ATCC 24067 assessed as reduction in cell viability at 3.9 uM after 6 to 72 hrs by MTT assay. It counts as functional.
For assay [29], the system named is Cryptococcus gattii species complex. As to the kind of experiment: Antifungal activity against Cryptococcus gattii 23/10993 assessed as reduction in cell viability at 3.9 uM after 6 to 72 hrs by MTT assay. It counts as functional, Cryptococcus bacillisporus.
Assay [30] relates to Cryptococcus neoformans. Nature of the assay: Antifungal activity against Cryptococcus neoformans 5396 assessed as reduction in cell viability at 0.12 uM after 6 to 72 hrs by MTT assay. In kind it is functional.
Assay [31] relates to Cryptococcus gattii species complex. As to the kind of experiment: Antifungal activity against Cryptococcus gattii L27/01 assessed as reduction in cell viability at 0.12 uM after 6 to 72 hrs by MTT assay. It counts as functional, Cryptococcus bacillisporus.
Assay [32] concerns Cryptococcus neoformans. As to the kind of experiment: Antifungal activity against Cryptococcus neoformans 96806 assessed as reduction in cell viability at 0.12 uM after 6 to 72 hrs by MTT assay. It counts as functional.
Assay [33] concerns Cryptococcus gattii species complex. Nature of the assay: Post-antifungal activity against Cryptococcus gattii L27/01 assessed as organism required time to achieve cell population of 10^4 cells/ml at 0.45 uM treated for 1 hr by MTT assay in presence of 0.11 uM amphotericin B. In kind it is functional, Cryptococcus bacillisporus.
Assay [34] deals with Cryptococcus neoformans. As to the kind of experiment: Antifungal activity against Cryptococcus neoformans 96806 assessed as reduction in cell viability at 0.9 uM after 6 to 72 hrs by MTT assay. It counts as functional.
Assay [35] concerns Cryptococcus neoformans. As to the kind of experiment: Antifungal activity against Cryptococcus neoformans ATCC 24067 assessed as reduction in cell viability at 0.9 uM after 6 to 72 hrs by MTT assay. It counts as functional.
For assay [36], the system named is Cryptococcus neoformans. As to the kind of experiment: Antifungal activity against Cryptococcus neoformans WP assessed as reduction in cell viability at 0.9 uM after 6 to 72 hrs by MTT assay. It counts as functional.
The test system of assay [37] is Cryptococcus neoformans. As to the kind of experiment: Antifungal activity against Cryptococcus neoformans 28JF assessed as reduction in cell viability at 0.9 uM after 6 to 72 hrs by MTT assay. It counts as functional.

`C(=N\Nc1nc(-c2ccccc2)cs1)/C1CCCCC1`: the Activity (in assay [1]; in [2]; in assay [3]; in [4]; with Cryptococcus neoformans [5]; in assay [6]) was 90% in each case. The Activity in assay [7], in assay [8], in assay [9] and in assay [10] was 90% throughout.

As for `OC(Cn1cncn1)(Cn1cncn1)c1ccc(F)cc1F` [FLUCONAZOLE], the Activity (in [11]; with Cryptococcus neoformans [13]; in assay [14]) was 80% in each case. The Ratio in assay [12] amounted to 7.87.

As for `c1ccc(-c2csc(NN=C3CCCC3)n2)cc1`, the Activity (in [15]; in [16]; in the assay on Cryptococcus gattii; in assay [17]; with Cryptococcus neoformans [18]; in [19]) was 80% throughout. In addition, the Activity (in assay [20]; with Cryptococcus neoformans [21]; in the assay with Cryptococcus neoformans [22]; in the assay on Cryptococcus neoformans [23]; in assay [24]; in the assay on Cryptococcus neoformans [25]) was 80% throughout. For the same compound, the Activity (with Cryptococcus neoformans [26]; in the assay on Cryptococcus neoformans [27]; in the assay on Cryptococcus neoformans [28]; in assay [29]) was 80% in each case.

`COc1ccc(-c2csc(N/N=C/C3CCCCC3)n2)cc1`: the Activity (in assay [15]; in assay [16]; in the assay on Cryptococcus gattii; in assay [17]; in the assay on Cryptococcus neoformans [18]; in [19]) was 80% throughout. In addition, the Activity (in assay [20]; with Cryptococcus neoformans [21]; with Cryptococcus neoformans [22]; in the assay on Cryptococcus neoformans [23]; in assay [24]; with Cryptococcus neoformans [25]) was 80% throughout. Moreover, the Activity (in the assay on Cryptococcus neoformans [26]; in the assay with Cryptococcus neoformans [27]; with Cryptococcus neoformans [28]; in [29]) was 80% in each case. The Ratio in assay [12] turned out to be 25.64.

On to `C[C@@H]1[C@H](O)[C@@H](C)/C=C/C=C/C=C/C=C/C=C/C=C/C=C/[C@H](O[C@@H]2O[C@H](C)[C@@H](O)[C@H](N)[C@@H]2O)C[C@@H]2O[C@](O)(C[C@@H](O)C[C@@H](O)[C@H](O)CC[C@@H](O)C[C@@H](O)CC(=O)O[C@H]1C)C[C@H](O)[C@H]2C(=O)O` [AMPHOTERICIN B], for which the Activity (in the assay on Cryptococcus neoformans [30]; in assay [31]; in the assay on Cryptococcus neoformans [32]) was 90% throughout.

`COc1ccc(-c2csc(N/N=C(\C)CCO)n2)cc1`: the Activity (in assay [1]; in assay [2]; in assay [3]; in [4]; in the assay on Cryptococcus neoformans [34]; in assay [6]) was 90% in each case. Further, the Activity (in assay [7]; in assay [8]; in [9]; in assay [10]; in the assay on Cryptococcus neoformans [35]; in the assay with Cryptococcus neoformans [36]) was 90% throughout. For the same compound, the Activity in the assay with Cryptococcus neoformans [37] was 90%. Besides, in assay [33], the Time is 2.15 h.
